Test results published in ChEMBL document CHEMBL3585335, “Isolation and Synthetic Diversification of Jadomycin 4-Amino-l-phenylalanine” (J Nat Prod, 2015).
The source made the active and inactive calls.

Legend:
A498 = test: Cytotoxicity against human A498 cells assessed as cell growth at 1 x 10^-5 M; assay type: functional, cell-based
Outline: (§1)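 Run by the NCI Developmental Therapeutics Program (DTP) as its one-dose screen across the 60 human tumour cell line panel.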

SN12C = test: Cytotoxicity against human SN12C cells assessed as cell growth at 1 x 10^-5 M; assay type: functional, cell-based; outline: as §1
MCF7 = test: Cytotoxicity against human MCF7 cells assessed as cell growth at 1 x 10^-5 M; assay type: functional, cell-based; outline: as §1
U-251 = test: Cytotoxicity against human U251 cells assessed as cell growth at 1 x 10^-5 M; assay type: functional, cell-based
Outline: (§2)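 Tested by the NCI Developmental Therapeutics Program in its one-dose screen across the 60 human tumour cell line panel.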

Escherichia coli [1] = test: Effect on Copper-mediated Escherichia coli pUC19 DNA cleavage at 100 uM by gel-electrophoresis analysis
ACHN = test: Cytotoxicity against human ACHN cells assessed as cell growth at 1 x 10^-5 M; assay type: functional, cell-based; outline: as §1
DU-145 = test: Cytotoxicity against human DU145 cells assessed as cell growth at 1 x 10^-5 M; assay type: functional, cell-based; outline: as §1
OVCAR-3 = test: Cytotoxicity against human OVCAR3 cells assessed as cell growth at 1 x 10^-5 M; assay type: functional, cell-based; outline: as §1
OVCAR-4 = test: Cytotoxicity against human OVCAR4 cells assessed as cell growth at 1 x 10^-5 M; assay type: functional, cell-based; outline: as §1
MDA-MB-468 = test: Cytotoxicity against human MDA-MB-468 cells assessed as cell growth at 1 x 10^-5 M; assay type: functional, cell-based; outline: as §1
SF-268 = test: Cytotoxicity against human SF268 cells assessed as cell growth at 1 x 10^-5 M; assay type: functional, cell-based; outline: as §1
NCI-H23 = test: Cytotoxicity against human NCI-H23 cells assessed as cell growth at 1 x 10^-5 M; assay type: functional, cell-based; outline: as §1
COLO 205 = test: Cytotoxicity against human COLO205 cells assessed as cell growth at 1 x 10^-5 M; assay type: functional, cell-based; outline: as §1
K562 = test: Cytotoxicity against human K562 cells assessed as cell growth at 1 x 10^-5 M; assay type: functional, cell-based; outline: as §1
NCI-H522 = test: Cytotoxicity against human NCI-H522 cells assessed as cell growth at 1 x 10^-5 M; assay type: functional, cell-based; outline: as §1
IGROV-1 = test: Cytotoxicity against human IGROV1 cells assessed as cell growth at 1 x 10^-5 M; assay type: functional, cell-based; outline: as §1
PC-3 = test: Cytotoxicity against human PC3 cells assessed as cell growth at 1 x 10^-5 M; assay type: functional, cell-based; outline: as §1
SR = test: Cytotoxicity against human SR cells assessed as cell growth at 1 x 10^-5 M; assay type: functional, cell-based; outline: as §1
SF-295 = test: Cytotoxicity against human SF295 cells assessed as cell growth at 1 x 10^-5 M; assay type: functional, cell-based; outline: as §1
SNB-75 = test: Cytotoxicity against human SNB75 cells assessed as cell growth at 1 x 10^-5 M; assay type: functional, cell-based; outline: as §1
TK-10 = test: Cytotoxicity against human TK10 cells assessed as cell growth at 1 x 10^-5 M; assay type: functional, cell-based; outline: as §2
Hs-578T = test: Cytotoxicity against human Hs578T cells assessed as cell growth at 1 x 10^-5 M; assay type: functional, cell-based; outline: as §1
786-0 = test: Cytotoxicity against human 786-0 cells assessed as cell growth at 1 x 10^-5 M; assay type: functional, cell-based; outline: as §1
HT-29 = test: Cytotoxicity against human HT-29 cells assessed as cell growth at 1 x 10^-5 M; assay type: functional, cell-based; outline: as §1
HCC 2998 = test: Cytotoxicity against human HCC2998 cells assessed as cell growth at 1 x 10^-5 M; assay type: functional, cell-based; outline: as §1
M14 = test: Cytotoxicity against human M14 cells assessed as cell growth at 1 x 10^-5 M; assay type: functional, cell-based; outline: as §1
SK-OV-3 = test: Cytotoxicity against human SKOV3 cells assessed as cell growth at 1 x 10^-5 M; assay type: functional, cell-based; outline: as §1
T47D = test: Cytotoxicity against human T47D cells assessed as cell growth at 1 x 10^-5 M; assay type: functional, cell-based; outline: as §2
SNB-19 = test: Cytotoxicity against human SNB19 cells assessed as cell growth at 1 x 10^-5 M; assay type: functional, cell-based; outline: as §1
NCI-H322M = test: Cytotoxicity against human NCI-H322M cells assessed as cell growth at 1 x 10^-5 M; assay type: functional, cell-based; outline: as §1
RXF 393 = test: Cytotoxicity against human RXF393 cells assessed as cell growth at 1 x 10^-5 M; assay type: functional, cell-based; outline: as §1
CCRF-CEM = test: Cytotoxicity against human CCRF-CEM cells assessed as cell growth at 1 x 10^-5 M; assay type: functional, cell-based; outline: as §1
HOP-92 = test: Cytotoxicity against human HOP92 cells assessed as cell growth at 1 x 10^-5 M; assay type: functional, cell-based; outline: as §1
UACC-257 = test: Cytotoxicity against human UACC257 cells assessed as cell growth at 1 x 10^-5 M; assay type: functional, cell-based; outline: as §2
NCI-H460 = test: Cytotoxicity against human NCI-H460 cells assessed as cell growth at 1 x 10^-5 M; assay type: functional, cell-based; outline: as §1
Escherichia coli [2] = test: Effect on Copper-mediated Escherichia coli pBR322 DNA cleavage at 100 uM by gel-electrophoresis analysis
HL-60(TB) = test: Cytotoxicity against human HL-60(TB) cells assessed as cell growth at 1 x 10^-5 M; assay type: functional, cell-based
Outline: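 Run by the NCI Developmental Therapeutics Program (DTP) within its 60 human tumour cell line one-dose screen.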

HCT-15 = test: Cytotoxicity against human HCT15 cells assessed as cell growth at 1 x 10^-5 M; assay type: functional, cell-based; outline: as §1
SK-MEL-2 = test: Cytotoxicity against human SK-MEL-2 cells assessed as cell growth at 1 x 10^-5 M; assay type: functional, cell-based; outline: as §1
KM12 = test: Cytotoxicity against human KM12 cells assessed as cell growth at 1 x 10^-5 M; assay type: functional, cell-based; outline: as §1
A549 = test: Cytotoxicity against human A549 cells assessed as cell growth at 1 x 10^-5 M; assay type: functional, cell-based; outline: as §1
NCI/ADR-RES = test: Cytotoxicity against human NCI-ADR-RES cells assessed as cell growth at 1 x 10^-5 M; assay type: functional, cell-based; outline: as §1
CAKI-1 = test: Cytotoxicity against human Caki1 cells assessed as cell growth at 1 x 10^-5 M; assay type: functional, cell-based; outline: as §1
LOX IMVI = test: Cytotoxicity against human LOXIMVI cells assessed as cell growth at 1 x 10^-5 M; assay type: functional, cell-based; outline: as §1
SW-620 = test: Cytotoxicity against human SW620 cells assessed as cell growth at 1 x 10^-5 M; assay type: functional, cell-based; outline: as §2
UO-31 = test: Cytotoxicity against human UO31 cells assessed as cell growth at 1 x 10^-5 M; assay type: functional, cell-based; outline: as §2
SK-MEL-28 = test: Cytotoxicity against human SK-MEL-28 cells assessed as cell growth at 1 x 10^-5 M; assay type: functional, cell-based; outline: as §1
MOLT-4 = test: Cytotoxicity against human MOLT4 cells assessed as cell growth at 1 x 10^-5 M; assay type: functional, cell-based; outline: as §1
MDA-MB-231 = test: Cytotoxicity against human MDA-MB-231 cells assessed as cell growth at 1 x 10^-5 M; assay type: functional, cell-based; outline: as §1
NCI-H226 = test: Cytotoxicity against human NCI-H226 cells assessed as cell growth at 1 x 10^-5 M; assay type: functional, cell-based; outline: as §1
SK-MEL-5 = test: Cytotoxicity against human SK-MEL-5 cells assessed as cell growth at 1 x 10^-5 M; assay type: functional, cell-based; outline: as §1
HCT-116 = test: Cytotoxicity against human HCT116 cells assessed as cell growth at 1 x 10^-5 M; assay type: functional, cell-based; outline: as §1
SF-539 = test: Cytotoxicity against human SF539 cells assessed as cell growth at 1 x 10^-5 M; assay type: functional, cell-based; outline: as §1
OVCAR-8 = test: Cytotoxicity against human OVCAR8 cells assessed as cell growth at 1 x 10^-5 M; assay type: functional, cell-based; outline: as §1
HOP-62 = test: Cytotoxicity against human HOP62 cells assessed as cell growth at 1 x 10^-5 M; assay type: functional, cell-based; outline: as §1
OVCAR-5 = test: Cytotoxicity against human OVCAR5 cells assessed as cell growth at 1 x 10^-5 M; assay type: functional, cell-based; outline: as §1
MDA-MB-435 = test: Cytotoxicity against human MDA-MB-435 cells assessed as cell growth at 1 x 10^-5 M; assay type: functional, cell-based; outline: as §1
BT-549 = test: Cytotoxicity against human BT549 cells assessed as cell growth at 1 x 10^-5 M; assay type: functional, cell-based; outline: as §1
Malme-3M = test: Cytotoxicity against human MALME-3M cells assessed as cell growth at 1 x 10^-5 M; assay type: functional, cell-based; outline: as §1
UACC-62 = test: Cytotoxicity against human UACC62 cells assessed as cell growth at 1 x 10^-5 M; assay type: functional, cell-based; outline: as §2
Escherichia coli [3] = test: Effect on photodynamic inactivation in Escherichia coli pUC19 DNA assessed as photo-mediated DNA cleavage at 10 to 100 uM by ethidium bromide gel-electrophoresis analysis

CCCCCCCCC(=O)Nc1ccc(C[C@H]2C(=O)OC3c4cc(C)cc(O)c4C4=C(C(=O)c5c(O[C@H]6C[C@@H](O)[C@@H](O)[C@H](C)O6)cccc5C4=O)N32)cc1 (some centres undefined)
inactive: growth inhibition (GI) (A498) | growth inhibition (GI) (SN12C) | growth inhibition (GI) (MCF7) | growth inhibition (GI) (U-251) | Activity (Escherichia coli [1]) | growth inhibition (GI) (ACHN) | growth inhibition (GI) (DU-145) | growth inhibition (GI) (OVCAR-3) | growth inhibition (GI) (OVCAR-4) | growth inhibition (GI) (MDA-MB-468) | growth inhibition (GI) (SF-268) | growth inhibition (GI) (NCI-H23) | growth inhibition (GI) (COLO 205) | growth inhibition (GI) (K562) | growth inhibition (GI) (NCI-H522) | growth inhibition (GI) (IGROV-1) | growth inhibition (GI) (PC-3) | growth inhibition (GI) (SR) | growth inhibition (GI) (SF-295) | growth inhibition (GI) (SNB-75) | growth inhibition (GI) (TK-10) | growth inhibition (GI) (Hs-578T) | growth inhibition (GI) (786-0) | growth inhibition (GI) (HT-29) | growth inhibition (GI) (HCC 2998) | growth inhibition (GI) (M14) | growth inhibition (GI) (SK-OV-3) | growth inhibition (GI) (T47D) | growth inhibition (GI) (SNB-19) | growth inhibition (GI) (NCI-H322M) | growth inhibition (GI) (RXF 393) | growth inhibition (GI) (CCRF-CEM) | growth inhibition (GI) (HOP-92) | growth inhibition (GI) (UACC-257) | growth inhibition (GI) (NCI-H460) | Activity (Escherichia coli [2]) | growth inhibition (GI) (HL-60(TB)) | growth inhibition (GI) (HCT-15) | growth inhibition (GI) (SK-MEL-2) | growth inhibition (GI) (KM12) | growth inhibition (GI) (A549) | growth inhibition (GI) (NCI/ADR-RES) | growth inhibition (GI) (CAKI-1) | growth inhibition (GI) (LOX IMVI) | growth inhibition (GI) (SW-620) | growth inhibition (GI) (UO-31) | growth inhibition (GI) (SK-MEL-28) | growth inhibition (GI) (MOLT-4) | growth inhibition (GI) (MDA-MB-231) | growth inhibition (GI) (NCI-H226) | growth inhibition (GI) (SK-MEL-5) | growth inhibition (GI) (HCT-116) | growth inhibition (GI) (SF-539) | growth inhibition (GI) (OVCAR-8) | growth inhibition (GI) (HOP-62) | growth inhibition (GI) (OVCAR-5) | growth inhibition (GI) (MDA-MB-435) | growth inhibition (GI) (BT-549) | growth inhibition (GI) (Malme-3M) | growth inhibition (GI) (UACC-62) | Activity (Escherichia coli [3])

Cc1cc(O)c2c(c1)C1OC(=O)[C@H](Cc3ccc(NC(=O)COc4ccc5ccccc5c4)cc3)N1C1=C2C(=O)c2cccc(O[C@H]3C[C@@H](O)[C@@H](O)[C@H](C)O3)c2C1=O (some centres undefined)
inactive: Activity (Escherichia coli [1]) | Activity (Escherichia coli [2]) | Activity (Escherichia coli [3])
